Source: publication PMC7226283 (Cancer Science, 2020)
Peptide text beside a SMILES is read from it. * marks the point of attachment. Cbz = O=C(OCc1ccccc1)*

Columns and labels:
KRASm/TP53w HCT116 cells = test: MTS cell viability assay, KRASm/TP53w HCT116; type: cell-based; conditions: read-out: IC50 on KRASm/TP53w HCT116 cells, 72 hours post-treatment, n = 3
Outline: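 ATCC parental HCT116 (KRAS mutant/TP53 wild-type) grown in RPMI1640 with 10% FBS and 1% penicillin/streptomycin at 37°C, 5% CO2. Seeded at 4 × 10^5 cells/well; test compound in DMSO added after 24 h at six levels (0–10 μM or 0–25 μM series). Viability by MTS tetrazolium read-out after 72 h. IC50 reported as mean ± SD, n = 3.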

proteasome = test: Proteasome activity in vitro
[1] = tested on: NF‐κB activity in KRASm/TP53‐ HCT116 cells; test: NF‐κB activity luciferase assay, KRASm/TP53‐ HCT116; type: cell-based; conditions: 3 hours treatment
Outline: (§1)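 Reporter assay: cells seeded at 5 × 10^4/well. After 1 day, shifted to RPMI1640 with 1% FBS for 24 h. Cotransfected by lipofection with NF‑κB‑RE luc2P luciferase plasmid plus CMV‑β‑galactosidase plasmid. 3 h later, test compound added at various concentrations in 1% FBS medium for 3 h. Cells lysed; activity expressed as luciferase/β‑galactosidase.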

KRASm/TP53‐ HCT116 cells = test: MTS cell viability assay, KRASm/TP53‐ HCT116; type: cell-based; conditions: for IC50: read-out: IC50 on KRASm/TP53‐ HCT116 cells, MTS assay, 72 hours post-treatment, n = 3; for cell growth rate of KRASm/TP53‐ HCT116 cells / recovery of the efficacy of L‐OHP on KRASm/TP53‐ HCT116 cells: Figure S2, Bay11‐7082 5 μM, TPCA1 20 μM, 72 hours; for cell growth rate of KRASm/TP53‐ HCT116 cells: MG132 0.5 μM; for recovery of the efficacy of L‐OHP on KRASm/TP53‐ HCT116 cells: MG132 0.5 μM with L‐OHP 4 μM
Outline: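 HCT116 KRASm/TP53- cells were grown in RPMI1640 with 10% FBS and 1% penicillin/streptomycin at 37°C, 5% CO2, and plated at 4 × 10^5 per well. After 24 h, Bay11-7082 (0, 5 μM), TPCA1 (0, 20 μM) or MG132 (0, 0.5 μM), all in DMSO, were added with L-OHP (0 or 4 μM). Viability was read by MTS after 72 h.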

[2] = tested on: NF‐κB activity in KRASm/TP53w HCT116 cells; test: NF‐κB activity luciferase assay, KRASm/TP53w HCT116; type: cell-based; conditions: 3 hours treatment
Outline: as §1

Safety = type: in vivo, mice
Outline: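 Female BALB/c nude mice (6 weeks old, 7-8 per group) received s.c. KRASm/TP53w HCT116 cells (4 × 10^6) and were grouped by stratified randomization on tumor volume on day 9 after implant (day 0). L-OHP was given i.p. on days 0, 3, 7, 10, 14 and 17; controls got saline 10 mL/kg. Body weight was taken on days 0, 7, 14 and 21, with hematology and biochemistry on day 21 blood. Mean ± SD; Student's t test.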

[3] = day 21, L‐OHP 8 mg/kg i.p. twice a week for 3 weeks
[4] = day 21, monotherapies compared to the control group, combination compared to L‐OHP monotherapy

| Compound | IC50 (KRASm/TP53w HCT116 cells) | IC50 (KRASm/TP53‐ HCT116 cells) | cell growth rate of KRASm/TP53‐ HCT116 cells (KRASm/TP53‐ HCT116 cells) | recovery of the efficacy of L‐OHP on KRASm/TP53‐ HCT116 cells (KRASm/TP53‐ HCT116 cells) | other results |
| --- | --- | --- | --- | --- | --- |
| curcumin | 20 µM | 17.4 µM |  |  | proteasome activity in vitro (proteasome): suppresses proteasome activity; NF‐κB activity (luciferase/β‐galactosidase) [1]: suppressed NF‐κB activity in a dose‐dependent manner; NF‐κB activity (luciferase/β‐galactosidase) [2]: suppressed NF‐κB activity in a dose‐dependent manner |
| CC(C)C[C@@H](C=O)NC(=O)[C@H](CC(C)C)NC(=O)[C@H](CC(C)C)NC(=O)OCc1ccccc1 [MG132] (Cbz-Leu-Leu-Leu-aldehyde) |  |  | suppressed cell growth rates |  |  |
| Cc1ccc(S(=O)(=O)/C=C/C#N)cc1 [Bay11‐7082] |  |  | suppressed cell growth rates | did not recover the efficacy of L‐OHP |  |
| O=C1[O][Pt]2([NH][C@@H]3CCCC[C@H]3[NH]2)[O]C1=O [L‐OHP, oxaliplatin] | 1.7 µM | 4.8 µM |  |  | hemoglobin compared to the control group (Safety; [3]): significantly decreased; platelet count compared to the control group (Safety; [3]): significantly decreased; white blood cell count compared to the control group (Safety; [3]): significantly decreased; ALT level (Safety; [4]): elevated; AST level (Safety; [4]): elevated |
| NC(=O)Nc1sc(-c2ccc(F)cc2)cc1C(N)=O [TPCA1] |  |  | suppressed cell growth rates | did not recover the efficacy of L‐OHP |  |
